Each structure is given as a SMILES string. Calls of active or inactive are those of the source.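 Rule for the calls, unless noted: active = viability at or below 10% of carrier control in both of two separate runs; inconclusive = viability at or below 10% in only one of the two runs; inactive = the rest.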

The nature of assay [1]: reducers of endogenous Her2 protein level, primary screen, SKBR3 breast tumor cells, AlphaScreen, ATP viability (AID 461;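 active = Her2 level under about 52% in both replicate screens, with viability over 70% of control, limit read from the data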;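 for Her2 level: lower value means less Her2 protein in the cells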;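 for viability: percent of carrier control wells set as 100% viability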). The following applies: 18-24 h, measured here: SKBR3 viability, ATP luminescence, at 10 µM.
In assay [2] the target is Receptor tyrosine-protein kinase erbB-2 (Homo sapiens) (UniProt P04626). The assay is described as above. The following applies: 18-24 h, at 10 µM, stronger effect = lower value.
Receptor tyrosine-protein kinase erbB-2 (Homo sapiens), sequence (P04626 whole entry, looked up): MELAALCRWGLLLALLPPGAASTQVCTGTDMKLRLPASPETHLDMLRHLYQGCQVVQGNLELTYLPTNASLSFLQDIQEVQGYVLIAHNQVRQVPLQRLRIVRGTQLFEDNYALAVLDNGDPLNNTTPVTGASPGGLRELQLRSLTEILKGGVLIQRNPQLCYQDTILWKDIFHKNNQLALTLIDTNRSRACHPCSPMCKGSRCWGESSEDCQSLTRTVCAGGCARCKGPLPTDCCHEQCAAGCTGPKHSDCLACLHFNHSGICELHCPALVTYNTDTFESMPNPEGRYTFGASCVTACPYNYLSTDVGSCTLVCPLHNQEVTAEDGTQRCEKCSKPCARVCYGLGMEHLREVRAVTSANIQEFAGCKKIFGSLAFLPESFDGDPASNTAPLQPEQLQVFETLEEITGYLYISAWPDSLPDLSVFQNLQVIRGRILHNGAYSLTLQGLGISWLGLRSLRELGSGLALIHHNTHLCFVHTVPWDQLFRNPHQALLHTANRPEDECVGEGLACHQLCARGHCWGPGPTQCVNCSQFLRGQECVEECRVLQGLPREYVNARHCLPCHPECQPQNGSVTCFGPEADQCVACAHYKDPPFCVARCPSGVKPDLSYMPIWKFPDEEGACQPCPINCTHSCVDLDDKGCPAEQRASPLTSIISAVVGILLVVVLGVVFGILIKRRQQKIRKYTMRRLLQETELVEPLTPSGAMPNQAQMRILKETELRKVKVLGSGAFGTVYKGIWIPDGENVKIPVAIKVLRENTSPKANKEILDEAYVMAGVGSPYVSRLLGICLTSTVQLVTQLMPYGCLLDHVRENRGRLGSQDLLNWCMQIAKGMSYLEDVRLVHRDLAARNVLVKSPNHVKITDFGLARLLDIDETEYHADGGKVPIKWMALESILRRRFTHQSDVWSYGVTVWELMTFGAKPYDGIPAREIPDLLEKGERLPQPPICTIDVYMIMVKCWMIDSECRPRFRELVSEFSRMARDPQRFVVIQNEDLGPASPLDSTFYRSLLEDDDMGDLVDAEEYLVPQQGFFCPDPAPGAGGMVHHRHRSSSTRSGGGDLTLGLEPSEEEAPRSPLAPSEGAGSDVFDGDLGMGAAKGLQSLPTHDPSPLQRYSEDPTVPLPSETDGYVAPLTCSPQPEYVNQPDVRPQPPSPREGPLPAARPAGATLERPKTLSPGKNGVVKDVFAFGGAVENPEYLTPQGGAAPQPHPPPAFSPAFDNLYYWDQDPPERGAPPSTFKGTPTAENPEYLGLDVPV
Assay [3] can be described thus: SK-BR-3 cell growth inhibitors, pilot screen, 24 h, human (AID 572).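 Note: compound exposure lasted between 18 and 24 h rather than exactly 24 h; 100% = carrier-treated control wells.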 The settings on record: SK-BR-3 viability, CellTiter-Glo luminescence, at 10 µM, stronger effect = lower value. In general terms: Cellular ATP, detected with luciferase, serves as a proxy for viable cell number.
Assay [4] can be described thus: HUVEC growth inhibition – cell-based, human, primary screen (AID 575;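 active = viability at or below 30% in both replicate assays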;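 note: 100% = median of untreated cell wells with 0.1% DMSO on each plate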). The following applies: HUVEC proliferation, CellTiter-Glo luminescence, 72 h; at 10 µM; stronger effect = lower value. Summed up:
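Test system: primary human umbilical vein endothelial cells; medium: endothelial basal medium with 2% FBS plus growth supplements; dosing: 10 µM compound only; times: 72 h treatment at 37 °C; signal: CTG luminescence; read-out: % viability relative to median vehicle-well signal on each plate; control set: vehicle and MePR control wells; plate: 384-well, collagen-coated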

A short description of assay [5]: growth inhibitors of H69AR lung tumor, primary screen, human, duplicate replicates (AID 580;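 active = viability at or under a set limit in both replicates, limit being median viability minus 3 SD, cut at about 48% in these data, passing the limit was not always enough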;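 note: 100% = mean luminescence of untreated wells and 0% = no signal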). The following applies: H69AR lung tumor cells viability, ATP luminescence, 72 h; at 10 µM; stronger effect = lower value.
A short description of assay [6]: reversal of MRP1-mediated doxorubicin resistance, pilot screen, H69AR cells, doxorubicin co-treatment (AID 601;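 active = viability loss from added drug above about 55%, and viability with drug at most 40%, in both replicates, limit read from the data, passing the limit was not always enough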). The following applies: CellTiter-Glo, 72 h, at 10 µM; for differential viability (reversal): stronger effect = higher value.
Assay [7] is described as follows: 384-well plate pilot, post-Golgi transport modulator project, inhibition of yeast transport mutant growth (AID 636; in the data active = inhibition above about 31%). The following applies: absorbance 615 nm, about 18 h, stronger effect = higher value.
Assay [8] is described as follows: growth suppression of yeast trafficking mutant, preliminary HTS, modulators of trafficking downstream of Golgi apparatus project, 1536-format plate, OD 615 nm (AID 637; in the data active = inhibition above about 30%). The settings on record: yeast transport mutant growth, absorbance 615 nm, 18 h; stronger effect = higher value.
Where [9] appears, read: H69AR cells + 2 uM doxorubicin, measured here: viability with 2 uM doxorubicin, stronger effect = lower value.
Where [10] appears, read: H69AR cells, compound alone cytotoxicity.

By viability is commonly meant a read-out of living cells in per cent, often relative to untreated cells. For orientation: inhibition means the change of the read-out against control, counted positive when it falls. `CCOC(OCC)P(=O)(C(C)C)C(C)C`: the viability is 87% in assay [1]; 87% (inactive) in assay [3]; 103% (inactive) in assay [4]; 91.8% (inactive) in assay [5]; 88.6% in assay [6] (setting [9]); 91.8% in assay [6] (setting [10]). Also, the Her2 level in assay [2] is 87% (inactive). Further, in assay [6] (H69AR cells + 2 uM doxorubicin), the differential viability (reversal) was 3.12% (inactive). The inhibition in assay [7] was -1.17% (inactive); in assay [8] it was -5.08% (inactive).

On to `CCc1cccc2c(=O)c(C(=O)N3CCCCCC3)c[nH]c12`, for which the viability in assay [1] was 104%; in assay [3], 104% (inactive); in assay [4] it was 98.4% (inactive); in assay [5], 97.5% (inactive); in assay [6] (setting [9]) it was 96.1%; in assay [6] (setting [10]), 97.5%. For the same compound, the Her2 level in assay [2] is 102% (inactive). In addition, the differential viability (reversal) in assay [6] (H69AR cells + 2 uM doxorubicin) was 1.41% (inactive). Further, the inhibition was -2% (inactive) in assay [7] and -6.94% (inactive) in assay [8].

In the case of `O=C(OCc1nnc(-c2ccccc2)o1)c1ccc2ccccc2n1`, the viability was 106% in assay [1]; 106% (inactive) in assay [3]; 100% (inactive) in assay [4]; 89.4% (inactive) in assay [5]; 90.1% in assay [6] (setting [9]); 89.4% in assay [6] (setting [10]). The Her2 level in assay [2] is 116% (inactive). Moreover, the differential viability (reversal) in assay [6] (H69AR cells + 2 uM doxorubicin) is -0.715% (inactive). The values for the inhibition in assay [7] and in assay [8] were 3.15% (inactive) and 23.2% (inactive), respectively.

As to `CCOc1ccccc1-n1c(SCC(=O)NCc2ccco2)nnc1-c1ccncc1`, the viability in assay [1] is 87%; in assay [3], 87% (inactive); in assay [4], 90.4% (inactive); in assay [5], 75.6% (inactive); in assay [6] (setting [9]), 35.7%; in assay [6] (setting [10]) it was 75.6%. For the same compound, the Her2 level in assay [2] is 90% (inactive). In assay [6] (H69AR cells + 2 uM doxorubicin), the differential viability (reversal) is 39.9% (inactive). Also, the inhibition is -7.47% (inactive) in assay [7] and -0.48% (inactive) in assay [8].

`CN1CCN(c2oc(COc3ccc(-c4ccccc4)cc3)nc2C#N)CC1`: the viability in assay [1] was 83.5%; in assay [3] it was 83.5% (inactive); in assay [4], 66.3% (inactive); in assay [5], 78.3% (inactive); in assay [6] (setting [9]), 60.5%; in assay [6] (setting [10]) it was 78.3%. Also, the Her2 level in assay [2] is 72.5% (inactive). For the same compound, in assay [6] (H69AR cells + 2 uM doxorubicin), the differential viability (reversal) was 17.7% (inactive). The inhibition in assay [7] was -5.6% (inactive); in assay [8] it was 0.79% (inactive).

As for `Cc1noc(C)c1CSc1nnc(-c2ccncc2)n1-c1cccc(Cl)c1C`, the viability in assay [1] was 81.5%; in assay [3] it was 81.5% (inactive); in assay [4], 81% (inactive); in assay [5], 88.4% (inactive); in assay [6] (setting [9]) it was 86%; in assay [6] (setting [10]), 88.4%. Besides, the Her2 level in assay [2] is 93.5% (inactive). Besides, the differential viability (reversal) in assay [6] (H69AR cells + 2 uM doxorubicin) is 2.37% (inactive). For the same compound, the inhibition in assay [7] is -3.42% (inactive); in assay [8], -8.25% (inactive).

Regarding `CN1C(=O)CCC1(O)c1ccccc1` (stereo not given), the viability in assay [1] is 89%; in assay [3], 89% (inactive); in assay [4], 116% (inactive); in assay [5] it was 92.3% (inactive); in assay [6] (setting [9]), 91.3%; in assay [6] (setting [10]), 92.3%. The Her2 level in assay [2] is 98% (inactive). In assay [6] (H69AR cells + 2 uM doxorubicin), the differential viability (reversal) was 0.975% (inactive). The values for the inhibition in assay [7] and in assay [8] were 0.91% (inactive) and -8.17% (inactive), respectively.

`Cc1nn(-c2ccc(Cl)cc2)c2sc(C(=O)N3CCN(c4ccccn4)CC3)cc12`: the viability in assay [1] was 103%; in assay [3] it was 103% (inactive); in assay [4] it was 51.6% (inactive); in assay [5], 67.2% (inactive); in assay [6] (setting [9]), 57.6%; in assay [6] (setting [10]) it was 67.2%. Also, in assay [2], the Her2 level is 80% (inactive). Further, the differential viability (reversal) in assay [6] (H69AR cells + 2 uM doxorubicin) was 9.58% (inactive). For the same compound, the figures for the inhibition in assay [7] and in assay [8] were -5.84% (inactive) and -2.54% (inactive), respectively.

As to `O=C(O)C1CC(=O)N(c2ccc(OCc3ccccc3Cl)cc2)C1` (stereo not given), the viability is 83% in assay [1]; 83% (inactive) in assay [3]; 95.9% (inactive) in assay [4]; 90% (inactive) in assay [5]; 81.6% in assay [6] (setting [9]); 90% in assay [6] (setting [10]). Further, the Her2 level in assay [2] was 92.5% (inactive). Also, the differential viability (reversal) in assay [6] (H69AR cells + 2 uM doxorubicin) was 8.43% (inactive). Besides, the inhibition in assay [7] is 0% (inactive); in assay [8], 17.8% (inactive).

As for `COc1cccc(Oc2ccc(N)cn2)c1`, the viability in assay [1] is 87%; in assay [3], 87% (inactive); in assay [4] it was 109% (inactive); in assay [5], 88.1% (inactive); in assay [6] (setting [9]), 84.4%; in assay [6] (setting [10]), 88.1%. Further, in assay [2], the Her2 level was 106% (inactive). The differential viability (reversal) in assay [6] (H69AR cells + 2 uM doxorubicin) was 3.66% (inactive). The inhibition is -2.37% (inactive) in assay [7] and -4.43% (inactive) in assay [8].

Take `O=S(=O)(NCc1cccnc1)c1cccc2nsnc12`: the viability in assay [1] was 98%; in assay [3], 98% (inactive); in assay [4], 89.6% (inactive); in assay [5] it was 92.3% (inactive); in assay [6] (setting [9]), 85.8%; in assay [6] (setting [10]), 92.3%. Besides, the Her2 level in assay [2] is 83.5% (inactive). The differential viability (reversal) in assay [6] (H69AR cells + 2 uM doxorubicin) was 6.5% (inactive). The inhibition in assay [7] was -7.07% (inactive); in assay [8] it was 6.56% (inactive).

Turning to `Cc1cc(C)c(NC(=O)C2CSCCS2)c(C)c1` (stereo not given), the viability is 90% in assay [1]; 90% (inactive) in assay [3]; 99.7% (inactive) in assay [4]; 100% (inactive) in assay [5]; 85.9% in assay [6] (setting [9]); 100% in assay [6] (setting [10]). Besides, the Her2 level in assay [2] was 79.5% (inactive). Further, the differential viability (reversal) in assay [6] (H69AR cells + 2 uM doxorubicin) is 14.1% (inactive). Further, the inhibition in assay [7] is -3.82% (inactive); in assay [8], -7.17% (inactive).

As to `O=c1cc(NCc2ccccc2)nc2n1CCCS2`, the viability was 103% in assay [1]; 103% (inactive) in assay [3]; 104% (inactive) in assay [4]; 92.1% (inactive) in assay [5]; 91.8% in assay [6] (setting [9]); 92.1% in assay [6] (setting [10]). The Her2 level in assay [2] was 98% (inactive). For the same compound, in assay [6] (H69AR cells + 2 uM doxorubicin), the differential viability (reversal) is 0.29% (inactive). Besides, the inhibition in assay [7] was -3.68% (inactive); in assay [8], -5.71% (inactive).

As for `COc1ccc(C(CNC(=O)CN2C(=O)NC3(CC(C)CC(C)(C)C3)C2=O)N2CCOCC2)cc1` (stereo not given), the viability in assay [1] was 94.5%; in assay [3] it was 94.5% (inactive); in assay [4], 90.4% (inactive); in assay [5] it was 90.5% (inactive); in assay [6] (setting [9]), 88.7%; in assay [6] (setting [10]), 90.5%. Besides, in assay [2], the Her2 level was 108% (inactive). Besides, the differential viability (reversal) in assay [6] (H69AR cells + 2 uM doxorubicin) was 1.81% (inactive). Besides, the inhibition is -5.73% (inactive) in assay [7] and -2.62% (inactive) in assay [8].

On to `CC(C)CC(c1nnnn1CC1CCCO1)N1CCN(Cc2ccc3c(c2)OCO3)CC1` (stereo not given), for which the viability in assay [1] was 86.5%; in assay [3] it was 86.5% (inactive); in assay [4], 90% (inactive); in assay [5] it was 96.7% (inactive); in assay [6] (setting [9]) it was 88.2%; in assay [6] (setting [10]) it was 96.7%. In addition, the Her2 level in assay [2] is 70% (inactive). In assay [6] (H69AR cells + 2 uM doxorubicin), the differential viability (reversal) was 8.46% (inactive). Besides, the figures for the inhibition in assay [7] and in assay [8] were -6.08% (inactive) and -9.34% (inactive), respectively.

Source of the values: PubChem BioAssay.
